The values that follow come from ChEMBL document CHEMBL1157743, “Mitotic arrest induced by a novel family of DNA topoisomerase II inhibitors” (J Med Chem, 2010).

In experiment [1] the test system is HBL-100. Briefly: Antiproliferative activity against human HBL100 cells after 48 hrs by SRB assay. It counts as functional. The conditions noted are these: HBL-100, 48 h. In outline:
(§1)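 Human solid tumor lines and three immortalized nontumor lines in culture, exposed to the test agent. Read-out is growth inhibition, reported as GI50 (μM).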
Background: In SRB staining, fixed cells bind dye roughly in proportion to their protein.

For experiment [2], the system named is SW1573. Kind of experiment: Antiproliferative activity against human SW1573 cells after 48 hrs by SRB assay. It counts as functional. The conditions noted are these: SW1573, 48 h. The essentials:
as §1

Molecules are shown by their SMILES.

By GI50 is commonly meant the concentration at which growth is held to half of that of the control. Low values mean more potent growth inhibition, high ones less potent growth inhibition.

In the case of `COC(=O)C#CC(C[C@@H](C)CCC=C(C)C)O/C=C/C(=O)OC` (stereo partly drawn), the concentration for 50% growth inhibition (GI50) in experiment [1] is 3100 nM; in experiment [2] it was 2200 nM.
Taken in the same sequence, the figures for `CCCCCCCCCCC(C#CC(=O)OC)O/C=C/C(=O)OC` (stereo not drawn) were 2200 nM and 2000 nM.
For `CC(C)C(C#CC(=O)OC(C)(C)C)O/C=C/C(=O)OC(C)(C)C` (stereo not drawn) the same measures were 3000 nM and 4800 nM.
Taken in the same sequence, the figures for `COC(=O)C#CC(O/C=C/C(=O)OC)C(C)c1ccccc1` (stereo not drawn) were 490 nM and 1200 nM.
`COC(=O)C#CC(O/C=C/C(=O)OC)C(C)C` (stereo not drawn): the figures for the GI50 in experiment [1] and in experiment [2] were 450 nM and 750 nM, respectively.
Consider `COC(=O)C#CC(O/C=C/C(=O)OC)C1CCCCC1` (stereo not drawn), for which the results for the concentration for 50% growth inhibition (GI50) in experiment [1] and in experiment [2] were 2500 nM and 2100 nM, respectively.
Taken in the same sequence, the figures for `CCOC(=O)C#CC(O/C=C/C(=O)OCC)C(C)C` (stereo not drawn) were 3000 nM and 2800 nM.
`COC(=O)C#CC(O/C=C/C(=O)OC)C(C)(C)C` (stereo not drawn): the GI50 was found to be 1800 nM in experiment [1] and 3000 nM in experiment [2].
For `CCOC(=O)C#CC(C[C@@H](C)CCC=C(C)C)O/C=C/C(=O)OCC` (stereo partly drawn) the same measures were 2600 nM and 2600 nM.
For `COC(=O)C#CC(CCc1ccccc1)O/C=C/C(=O)OC` (stereo not drawn) the same measures were 2600 nM and 2600 nM.
Taken in the same sequence, the figures for `C#CCO/C=C/C(=O)OC` were above 100000 nM and above 100000 nM.
For `CCCCCC(C#CC(=O)OC)O/C=C/C(=O)OC` (stereo not drawn), the 50% growth inhibitory concentration (GI50) in experiment [1] came to 1900 nM; in experiment [2] it was 1700 nM.
Taken in the same sequence, the figures for `CC1CCC(C(C)C)C(OC(=O)C#CC(O/C=C/C(=O)OC2CC(C)CCC2C(C)C)C(C)C)C1` (stereo not drawn) were above 100000 nM and above 100000 nM.
Taken in the same sequence, the figures for `Cc1ccc(S(=O)(=O)C#CC(O/C=C/S(=O)(=O)c2ccc(C)cc2)C(C)C)cc1` (stereo not drawn) were 3800 nM and 3200 nM.
